The source of these data is ChEMBL document CHEMBL1128719, “The synthesis, structure-activity, and structure-side effect relationships of a series of 8-alkoxy- and 5-amino-8-alkoxyquinolone antibacterial agents” (J Med Chem, 1995).

Each structure is given as a SMILES string. ≈ marks a conversion by molar mass, not a printed value.

The subject of data set [1] is Clostridioides difficile. Nature of the data set: (§1) In vitro antibacterial activity was tested for Clostridium diff CD1-1. The format is functional.
For data set [2], the species on record is Mus musculus. Put plainly: phototoxic skin reaction in depilated female CD-1 mice. The format is functional. In a few lines:
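Depilated female CD-1 mice given a single oral or subcutaneous dose; UVA (320–400 nm) exposure for 3 h starting 1 h post-dose. Initial doses 30, 100 and 300 mg/kg. PTD50 (dose giving phototoxic skin reaction in 50% of mice) calculated by probit method; first day of positive reaction and no-effect dose also taken from raw data.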

The subject of the next data set is Bacteroides fragilis. Put plainly: In vitro antibacterial activity against Bacteroides fragilis BFA. The format is functional. In a few lines: (§2)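 Microtitration (microdilution) MIC determination in μg/mL against a panel of Gram-positive, Gram-negative and anaerobic organisms. Values come from duplicate or triplicate experiments and are stated accurate to ±50%.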

A further data set deals with Clostridium perfringens. Nature of the data set: In vitro antibacterial activity against Clostridium perfringens CP 3-1. The format is functional.
The species named for data set [3] is Mus musculus. Put plainly: (§3) Phototoxic skin reaction in depilated female CD-1 mice. The format is toxicity, organism-based. The following applies: in vivo. In a few lines:
(§4)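 Female CD-1 mice, depilated, given a single oral or subcutaneous dose. UVA (320–400 nm) exposure for 3 h, starting 1 h post-dose. Initial doses were 30, 100 and 300 mg/kg. PTD50 (dose giving phototoxic skin reaction in 50% of mice) derived by probit method. First day of positive reaction and no-effect dose taken from raw data.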

In the next data set the test system is V79. Nature of the data set: Clonogenic cytotoxicity against Chinese hamster V-79 cells. The format is functional. The following applies: Cricetulus griseus. In a few lines: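 Chinese hamster V-79 cells grown overnight, then exposed to drug 3 h at 37 °C; drug medium replaced with fresh medium, cells incubated 5 days and scored for colony formation. IC50 (μg/mL) taken as concentration inhibiting colony formation by 50% versus control.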

Data set [4] has as its system Peptoniphilus asaccharolyticus. Put plainly: In vitro antibacterial activity was tested for Pepto asac PA 3-1. The format is functional. In a few lines: as §2
The test system of the next data set is Cutibacterium acnes. Put plainly: In vitro antibacterial activity was tested for Propion acnes PA5-1. The format is functional. In short, it runs like this:
as §2

For the next data set, the system named is Pseudomonas aeruginosa. Nature of the data set: In vitro antibacterial activity was tested for Pseudomonas aeruginosa UI-18. The format is functional. In a few lines:
as §2

Another data set relates to Providencia rettgeri. Nature of the data set: In vitro antibacterial activity was tested for Providencia rettgeri H1771. The format is functional. In short, it runs like this: as §2
In the next data set the test system is Enterobacter cloacae. Nature of the data set: In vitro antibacterial activity was tested for Enterobacter cloacae HA2646. The format is functional.
Data set [5] relates to Escherichia coli. Put plainly: In vitro antibacterial activity was tested for Escherichia coli Vogel. The format is functional. In short, it runs like this:
as §2

Data set [6] has as its system Clostridioides difficile. The data set is described as §1. The format is functional. In a few lines:
as §2
The source holds these as a separate data set.

Data set [7] concerns Staphylococcus aureus. Put plainly: In vitro antibacterial activity was tested for Staphylococcus aureus UC-76. The format is functional. In a few lines: as §2
Another data set concerns Enterococcus faecalis. Put plainly: In vitro antibacterial activity was tested for Streptococcus faecalis MGH-2. The format is functional. In short, it runs like this:
as §2

Data set [8] concerns Staphylococcus aureus. Nature of the data set: In vitro antibacterial activity was tested for Staphylococcus aureus H228. The format is functional. In a few lines:
as §2

A further data set relates to Streptococcus pneumoniae. Nature of the data set: In vitro antibacterial activity was tested for Streptococcus pneumoniae SV-1. The format is functional. In a few lines: as §2
A further data set relates to Klebsiella pneumoniae. Nature of the data set: In vitro antibacterial activity was tested for Klebsiella pneumoniae MGH-2. The format is functional. In short, it runs like this:
as §2

For data set [9], the system named is Escherichia coli. Nature of the data set: In vitro antibacterial activity was tested for Escherichia coli H560. The format is functional. In a few lines: as §2
A further data set relates to Streptococcus pyogenes. Nature of the data set: In vitro antibacterial activity was tested for Streptococcus pyogenes C203. The format is functional. In short, it runs like this:
as §2

The species entered for data set [10] is Mus musculus. The description is as §3. The format is functional. In short, it runs like this: as §4

As to `NC1CCN(c2nc3c(cc2F)c(=O)c(C(=O)O)cn3C2CC2)C1` (stereo unspecified), the MIC in the data set with Clostridioides difficile [1] was determined as 6.3 µg/mL (≈ 19 µM); in the data set with Bacteroides fragilis it was 1.6 µg/mL (≈ 4.81 µM); in the data set on Clostridium perfringens, 0.1 µg/mL (≈ 0.301 µM); in the data set on V79, 98 µg/mL (≈ 295 µM); in [4], 0.8 µg/mL (≈ 2.41 µM); against Cutibacterium acnes, 0.2 µg/mL (≈ 0.602 µM). For the same molecule, the Photoxic reaction in the data set filed under Mus musculus [2] was 100 mg. This molecule also yielded a PTD50 in the data set filed under Mus musculus [3] of over 100 mg.
For the molecule `NC1CCN(c2c(F)cc3c(=O)c(C(=O)O)cn(C4CC4)c3c2F)C1` (stereo unspecified), the MIC in the data set with Pseudomonas aeruginosa was found to be 0.1 µg/mL (≈ 0.286 µM); against Providencia rettgeri it was 0.05 µg/mL (≈ 0.143 µM); in the data set on Bacteroides fragilis, 0.2 µg/mL (≈ 0.573 µM); against Enterobacter cloacae, 0.025 µg/mL (≈ 0.0716 µM); against Escherichia coli [5], 0.013 µg/mL (≈ 0.0372 µM); against Clostridium perfringens, 0.05 µg/mL (≈ 0.143 µM). In addition, the MIC worked out at 0.4 µg/mL (≈ 1.15 µM) against Clostridioides difficile [6]; 0.025 µg/mL (≈ 0.0716 µM) against Staphylococcus aureus [7]; 0.05 µg/mL (≈ 0.143 µM) against Enterococcus faecalis; 0.05 µg/mL (≈ 0.143 µM) against Staphylococcus aureus [8]; 0.05 µg/mL (≈ 0.143 µM) against Streptococcus pneumoniae; 0.025 µg/mL (≈ 0.0716 µM) in the data set with Klebsiella pneumoniae. The MIC against Escherichia coli [9] stood at 0.006 µg/mL (≈ 0.0172 µM); in the data set with Streptococcus pyogenes, 0.05 µg/mL (≈ 0.143 µM); in [4] it was 0.4 µg/mL (≈ 1.15 µM); in the data set on Cutibacterium acnes it was 0.2 µg/mL (≈ 0.573 µM). In the data set listed under Mus musculus [3], this molecule gave a PTD50 of 7.5 mg. For the same molecule, the No effect dose in the data set filed under Mus musculus [10] stood at 3 mg.
